Results taken from ChEMBL document CHEMBL2010714, “Radical-regulating and antiviral properties of ascorbic acid and its derivatives” (Bioorg Med Chem Lett, 2012).

Assays:
[1] = Selectivity ratio of MNTD for human RD cells to EC50 for HSV1; format: ADME, cell-based
In short: (§1)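 HSV-1-infected human RD cells were assessed by cytopathic effect. Virus titer reduction relative to untreated control gave concentrations suppressing replication by 50% and 90% (EC50, EC90). Maximum non-toxic concentration was found in uninfected RD cells after 72 h. The ratio divides MNTC by EC50 or EC90.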

[2] = Selectivity ratio of MNTD for human RD cells to EC90 for HSV1; format: ADME, cell-based; in short: as §1
Human alphaherpesvirus 1 = experiment: Antiviral activity against Herpes simplex virus type 1 infected in human RD cells assessed as inhibition of virus-induced cytopathic effect; format: functional, organism-based; details: Human alphaherpesvirus 1, RD
In short: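 Human RD cells infected with HSV-1. Cytopathic-effect method. Activity criterion: reduction in virus titer with test compound versus untreated infected control. EC50 and EC90 taken as concentrations suppressing virus replication by 50% and 90%. Maximum non-toxic concentration determined separately in uninfected cultures after 72 h incubation.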

[3] = Cytotoxicity against human RD cells assessed maximun non-toxic concentration; format: cell-based
In short: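 Maximum non-toxic concentration determined in uninfected human RD cell culture after 72 h incubation with compound.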

With `CCCCCCCCCCCCCCCC(=O)OC[C@H](O)[C@H]1OC(=O)C(O[C@H]2O[C@H](CO)[C@@H](O)[C@H](O)[C@H]2O)=C1O` the selectivity ratio [1] was 19.2, the selectivity ratio [2] was 13.9 and the EC50 (Human alphaherpesvirus 1) was 4.5 µM. It also gave an EC90 (Human alphaherpesvirus 1) of 6.2 µM and an MNTC [3] of 0.0868 mM.

`COC1=C(OC)[C@@H]([C@@H](O)CO)OC1=O` showed a selectivity ratio [1] of 1.1, a selectivity ratio [2] of 0.6 and an EC50 (Human alphaherpesvirus 1) of 1810 µM. The EC90 (Human alphaherpesvirus 1) was 3280 µM and the MNTC [3] was 1.96 mM.

`COC1=C(OC)[C@@H]([C@@H]2COC(C)(C)O2)OC1=O` gave a selectivity ratio [1] of less than 1, an EC50 (Human alphaherpesvirus 1) greater than 1640 µM and an MNTC [3] of 1.64 mM.

Compound `O=C1O[C@H]([C@@H](O)CO)C(O)=C1O[C@H]1O[C@H](CO)[C@@H](O)[C@H](O)[C@H]1O` has a selectivity ratio [1] of 72.7, a selectivity ratio [2] of 43.9 and an EC50 (Human alphaherpesvirus 1) of 16.3 µM. For the same compound, the EC90 (Human alphaherpesvirus 1) was 26.9 µM and the MNTC [3] was 1.18 mM.

Work on `O=C1O[C@H]([C@@H](O)CO)C(O)=C1O` [ASCORBIC ACID] yielded a selectivity ratio [1] of less than 1, an EC50 (Human alphaherpesvirus 1) greater than 2270 µM and an MNTC [3] of 2.27 mM.

Compound `CCCCCCCCCCCCCCCC(=O)OC[C@H](O)[C@H]1OC(=O)C(O)=C1O` [ASCORBYL PALMITATE] has a selectivity ratio [1] of less than 1, an EC50 (Human alphaherpesvirus 1) greater than 240 µM and an MNTC [3] of 0.24 mM.
